Experimental data taken from ChEMBL document CHEMBL1145172, “From the potent and selective mu opioid receptor agonist H-Dmt-d-Arg-Phe-Lys-NH(2) to the potent delta antagonist H-Dmt-Tic-Phe-Lys(Z)-OH” (J Med Chem, 2005).
Where a SMILES comes first, the peptide text is derived from it. [ ]: non-standard residue; d: D form. The star is where a group is joined. Dmt = Cc1cc(O)cc(C)c1C[C@H](N)C(=O)O; Tic = O=C(O)[C@@H]1Cc2ccccc2CN1; Cbz = O=C(OCc1ccccc1)*

Experiments:
[1] = Inhibition constant against synaptosomal Mu opioid receptor
Method in brief: (§1)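 Competitive binding on synaptosomal membranes from several separate preparations, run as independent duplicate assays with five to eight peptide doses each. Ki derived by the Cheng–Prusoff relation. Values reported as mean ± SE with n repetitions.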

[2] = biological target: T1, Delta-type opioid receptor (Mus musculus, UniProt P32300); assay: Agonistic activity against delta opioid receptor of mouse vas deferens assay; format: functional, tissue-based
T1 sequence (P32300 whole entry): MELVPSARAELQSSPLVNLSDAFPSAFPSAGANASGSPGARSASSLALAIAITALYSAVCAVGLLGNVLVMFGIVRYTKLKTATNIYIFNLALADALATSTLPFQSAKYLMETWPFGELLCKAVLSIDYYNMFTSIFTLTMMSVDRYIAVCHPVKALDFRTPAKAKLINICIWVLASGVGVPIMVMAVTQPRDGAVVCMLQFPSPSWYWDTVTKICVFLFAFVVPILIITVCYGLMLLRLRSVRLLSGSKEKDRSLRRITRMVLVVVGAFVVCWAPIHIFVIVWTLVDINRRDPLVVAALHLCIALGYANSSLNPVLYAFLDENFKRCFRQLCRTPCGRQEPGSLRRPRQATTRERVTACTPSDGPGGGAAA
Method in brief: (§2)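 Electrically stimulated isolated tissue: guinea pig ileum for μ and mouse vas deferens for δ. Agonist IC50 taken from dose–response curves. Values are mean ± SE from at least five fresh tissue samples.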

[3] = Inhibition constant against synaptosomal Delta Opioid Receptor; method in brief: as §1
[4] = biological target: Mu-type opioid receptor (Cavia porcellus, UniProt P97266); assay: Agonist activity against mu opioid receptor of guinea pig ileum; format: functional, tissue-based; method in brief: as §2
Mu-type opioid receptor, sequence (P97266 whole entry): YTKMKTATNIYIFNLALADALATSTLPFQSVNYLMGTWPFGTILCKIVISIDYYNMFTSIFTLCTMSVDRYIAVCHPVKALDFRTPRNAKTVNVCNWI

[5] = biological target: Opioid receptors; mu & delta (Homo sapiens) (UniProt P41143+P35372); assay: Selectivity for synaptosomal Mu rather than Delta Opioid Receptors; format: protein assay
Opioid receptors; mu & delta (Homo sapiens), sequence (P35372 whole entry, looked up): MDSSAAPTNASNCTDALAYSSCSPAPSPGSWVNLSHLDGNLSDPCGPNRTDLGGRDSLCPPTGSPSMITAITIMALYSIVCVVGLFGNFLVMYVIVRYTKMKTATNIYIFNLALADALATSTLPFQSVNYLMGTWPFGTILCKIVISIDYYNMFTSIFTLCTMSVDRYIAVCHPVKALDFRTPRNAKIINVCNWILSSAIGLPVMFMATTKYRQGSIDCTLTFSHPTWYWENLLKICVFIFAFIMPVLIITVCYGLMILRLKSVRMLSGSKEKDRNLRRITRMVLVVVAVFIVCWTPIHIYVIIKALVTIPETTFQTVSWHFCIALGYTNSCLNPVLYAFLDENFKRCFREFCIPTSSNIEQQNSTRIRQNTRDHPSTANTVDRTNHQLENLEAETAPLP
Opioid receptors; mu & delta (Homo sapiens), sequence (P41143 whole entry, looked up): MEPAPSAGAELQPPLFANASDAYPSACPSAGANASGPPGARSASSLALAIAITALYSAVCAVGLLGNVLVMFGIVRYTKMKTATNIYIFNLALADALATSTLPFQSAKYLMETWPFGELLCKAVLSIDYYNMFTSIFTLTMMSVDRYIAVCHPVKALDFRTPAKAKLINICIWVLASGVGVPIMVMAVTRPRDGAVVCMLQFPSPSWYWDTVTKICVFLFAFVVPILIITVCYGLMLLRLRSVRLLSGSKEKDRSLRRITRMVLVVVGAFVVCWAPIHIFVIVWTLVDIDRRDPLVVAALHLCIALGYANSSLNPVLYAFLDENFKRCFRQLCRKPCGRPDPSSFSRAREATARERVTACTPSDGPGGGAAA

[6] = biological target: T1, Delta-type opioid receptor; assay: Antagonist activity in mouse vas deferens assay; format: functional, tissue-based; details: read-out: pA2 (converted)
Method in brief: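 Electrically stimulated mouse vas deferens, with deltorphin C as the δ agonist. Antagonism expressed as pA2: the negative log of the molar antagonist concentration that doubles the agonist concentration needed to restore the original submaximal response.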

Row | SMILES | Ki [1] [nM] | IC50 [2] [nM] | Ki [3] [nM] | IC50 [4] [nM] | Selectivity [5] | Kb [6] [nM]
1 | Cc1cc(O)cc(C)c1C[C@H](N)C(=O)N[C@H](CCC/N=C(/N)N[N+](=O)[O-])C(=O)N[C@@H](Cc1ccccc1)C(=O)N[C@@H](CCCCNC(=O)OCc1ccccc1)C(=O)O | 1.45 | 682 | 47.6 | 63 | – | –
2 | Cc1cc(O)cc(C)c1C[C@H](N)C(=O)N[C@H](CCCN=C(N)N[N+](=O)[O-])C(=O)N[C@@H](Cc1ccccc1)C(=O)N[C@@H](CCCCNC(=O)OCc1ccccc1)C(N)=O | 0.15 | 1.69 | 24.2 | 0.509 | – | –
3 | Cc1cc(O)cc(C)c1C[C@H](N)C(=O)N1Cc2ccccc2C[C@H]1C(=O)N[C@@H](Cc1ccccc1)C(=O)N[C@@H](CCCCNC(=O)OCc1ccccc1)C(N)=O (H-[Dmt][Tic]FK(Cbz)-NH2) | 1.14 | > 10000 | 0.23 | 1890 | 5 | 3.8
4 | Cc1cc(O)cc(C)c1C[C@H](N)C(=O)N1Cc2ccccc2C[C@H]1C(=O)N[C@@H](Cc1ccccc1)C(=O)N[C@@H](CCCCNC(=O)OCc1ccccc1)C(=O)O (H-[Dmt][Tic]FK(Cbz)-OH) | – | > 10000 | – | > 10000 | 145 | 0.00372
